For data set [1], the system named is CHO-K1. In words: Increase in uptake of DNA in CHOK1 cells after 4 hrs. The data set is classed as functional, cell-based. The settings on record: Cricetulus griseus. An outline of the steps:
(§1)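 Confluent CHO-K1 cells, rinsed, were incubated 4 h at 37 °C in serum-free F12K with 1 µg/mL Alexa Fluor-488-labeled DNA complexed with cationic lipid at 0.5, 2.5 or 5 µg/mL. Cells were washed with PBS, trypsinized, washed with ice-cold PBS/1% BSA to remove surface signal, then assayed by flow cytometry for internalized fluorescence. Gated percent positive cells were set against DNA-only cells; mean ± SD.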

For data set [2], the system named is CHO. Description: Survival of CHO cells after 48 hrs upto 6.4 uM. It is filed as functional, Cricetulus griseus. An outline of the steps:
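CHO cells grown at 37 °C, 5% CO2, in RPMI with 10% fetal calf serum, 2 mM glutamine, penicillin/streptomycin and 2 mM aminoguanidine. Viability was checked by trypan blue before each run. Cells were plated at 2e3 cells/mL in 96-well plates and dosed after overnight incubation. DMSO was kept below 40 µM. Growth after 48 h was read as MTT formazan absorbance at 540 nm.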

Data set [3] has as its system CHO-K1. Description: Increase in uptake of DNA in CHOK1 cells after 4 hrs at 5 ug/mL. The data set is classed as functional, cell-based. As to conditions: Cricetulus griseus. An outline of the steps: as §1
Data set [4] deals with CHO-K1. Description: Transfection efficiency in eGFP encoding DNA transfected CHOK1 cells after 24 hrs at 5 ug/mL. The data set is classed as functional, Cricetulus griseus. An outline of the steps: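 Subconfluent (~50%) CHO-K1 cells were exposed 4 h at 37 °C in F12K to 1 µg/mL eGFP plasmid complexed with lipid (0.5, 2.5 or 5 µg/mL). Medium was then replaced with growth medium for 24 h. Trypsinized cells were scored by FACS. The gate was set above the no-plasmid/no-lipid threshold (5.5), giving % GFP-positive cells; mean ± SD.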

Data set [5] relates to CHO. In words: Cytotoxicity against CHO cells after 24 hrs at 0.5 uM. It is filed as cell-based, Cricetulus griseus. The settings on record: chinese hamster.
A short description of data set [6]: Inhibition of [14C]spermine uptake into polyamine transporter in CHOK1 cells. The settings on record: Cricetulus griseus, CHO-K1. The data set is classed as cell-based. An outline of the steps:
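Subconfluent CHO-K1 cells were rinsed three times in F12K and dosed with varying compound concentrations. They were incubated 20 min with 1 µM [14C]spermine (31 Ci/mol) in serum-free medium, rinsed (including 1 mM spermine washes), and lysed in 0.5 M NaOH for 1 h at 37 °C. Lysates were neutralized and scintillation-counted to give an IC50.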

Activity calls are given as the source filed them. Bounds are passed on as bounds.

Turning to `CCCCCCCC/C=C/CCCCCCCCOc1ccc(CNCCCCNCCCCN)cc1OCCCCCCCC/C=C/CCCCCCCC`, the Activity result in the data set with CHO-K1 [1] is “Dose-dependent effect”; in the data set with CHO-K1 [4] it was 49%. Besides, in the data set on CHO [2], the Survival result is listed as “>=90%”. In addition, in the data set on CHO-K1 [3], the outcome was Active.

Turning to `CCCCCCCC/C=C/CCCCCCCCOc1ccc(C(=O)NCCCCNCCCCNCCCCN)cc1OCCCCCCCC/C=C/CCCCCCCC`, the Activity entry with CHO-K1 [1] was “Dose-dependent effect”; in the data set on CHO [5], 95%.

Broadly, the IC50 is the midpoint of a concentration-inhibition curve. Read a low IC50 as higher potency. Turning to `CCCCCCCC/C=C/CCCCCCCCOc1ccc(CNCCCCNCCCCNCCCCN)cc1OCCCCCCCC/C=C/CCCCCCCC`, the Activity result in the data set with CHO-K1 [1] was “Dose-dependent effect”; in the data set on CHO-K1 [4], 67%. The molecule also had an IC50 in data set [6] of 10 µM. For the same molecule, the Survival result in the data set with CHO [2] is on record as “>=90%”. The result in the data set with CHO-K1 [3] was Active.

As for `CCCCCCCC/C=C/CCCCCCCCOc1ccc(CNCCOCCOCCN)cc1OCCCCCCCC/C=C/CCCCCCCC`, the Activity result is “Dose-dependent effect” in the data set with CHO-K1 [1] and 25% with CHO-K1 [4]. Besides, the Survival result in the data set on CHO [2] is recorded as “>=90%”.

As for `CCCCCCCC/C=C/CCCCCCCCOc1ccc(CNCCCCN)cc1OCCCCCCCC/C=C/CCCCCCCC`, the Activity entry is “Dose-dependent effect” in the data set on CHO-K1 [1] and 38% in the data set on CHO-K1 [4]. For the same molecule, the Survival result with CHO [2] is listed as “>=90%”. For the same molecule, in the data set on CHO-K1 [3], the outcome was Active.

On to `CCCCCCCC/C=C/CCCCCCCCOc1ccc(C(=O)NCCCCNCCCCN)cc1OCCCCCCCC/C=C/CCCCCCCC`, for which the Activity entry is “Dose-dependent effect” in the data set with CHO-K1 [1] and 40% in the data set with CHO-K1 [4]. Also, the Survival entry in the data set on CHO [2] is “>=90%”.

`CCCCCCCC/C=C/CCCCCCCCOc1ccc(CNCCCCCCCCN)cc1OCCCCCCCC/C=C/CCCCCCCC`: the Activity entry in the data set with CHO-K1 [1] is “Dose-dependent effect”; in the data set on CHO-K1 [4], 23%. Moreover, the Survival result in the data set on CHO [2] is “>=90%”.

The values above are taken from ChEMBL document CHEMBL1139837, “Synthesis and transfection efficiencies of new lipophilic polyamines” (J Med Chem, 2007).
